This is an account of results in ChEMBL document CHEMBL4706649, “Design, synthesis and biological evaluation of new benzoxazolone/benzothiazolone derivatives as multi-target agents against Alzheimer's disease” (Eur J Med Chem, 2021).

Active and inactive are the calls of the source. The rule behind the calls is not given here.

Test [1] addresses Acetylcholinesterase (Electrophorus electricus) (UniProt O42275). Nature of the test: Inhibition of electric eel AChE at 100 uM using acetylthiocholine iodide as substrate preincubated for 10 mins followed by substrate addition and measured for 10 mins by Ellman's method relative to control. As to conditions: time 20.0 min. The method in brief:
(§1)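 Ellman single-concentration screen in 50 mM Tris-HCl pH 8.0 with DTNB (6.8 mM stock) and 1% DMSO. Enzyme solution 0.4 U/mL AChE or 0.8 U/mL BChE. Compound and enzyme preincubated 10 min at 25 °C, then ATI (10 mM stock) or BTI (30 mM stock) added. A412 followed for 10 min, blank-subtracted, % inhibition versus no-compound control. Triplicate.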
In general terms: DTNB colorimetry detects thiols as they appear.

Another test has as its target Acetylcholinesterase (Electrophorus electricus, UniProt O42275). In words: Inhibition of electric eel AChE using acetylthiocholine iodide as substrate preincubated for 10 mins followed by substrate addition and measured for 10 mins by Ellman's method.
The target of test [2] is Cholinesterase (Equus caballus) (UniProt P81908). In words: Inhibition of equine serum BChE at 100 uM using butyrylthiocholine iodide as substrate preincubated for 10 mins followed by substrate addition and measured for 10 mins by Ellman's method relative to control. As to conditions: time 20.0 min. Summed up: as §1
The target of the next test is Cholinesterase (Equus caballus, UniProt P81908). Nature of the test: Inhibition of equine serum BChE using butyrylthiocholine iodide as substrate preincubated for 10 mins followed by substrate addition and measured for 10 mins by Ellman's method. Summed up:
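BChE (0.8 U/mL solution) preincubated with inhibitor 10 min at 25 °C in Tris-HCl pH 8.0 with DTNB and 1% DMSO, then BTI (30 mM stock) added. A412 read over 10 min, blank-corrected. IC50 from log[inhibitor] versus % inhibition. Triplicate, mean ± SD.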

Test [3] in a line: Antioxidant activity assessed as trolox equivalent of AAPH radical scavenging activity at 10 uM measured every min for 90 mins by ORAC-FL assay. In kind it is functional. Summed up:
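ORAC-FL in 75 mM phosphate buffer pH 7.4. Sample and fluorescein (150 nM final) preincubated 15 min at 37 °C, then AAPH (12 mM final) added. Fluorescence (ex 485/em 535 nm) read each minute for 90 min. Net AUC after blank subtraction, converted to Trolox equivalents from a Trolox curve (0.5–8, final; Trolox = 1). Duplicate wells, three independent assays.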

The subject of test [4] is THP-1. In words: Antiinflammatory activity in LPS-induced human THP-1 cells assessed as reduction in IL1beta release at 10 uM peincubated for 1 hr followed by LPS stimulation and measured after 24 hrs by EIA. Type of test: functional, cell-based. As to conditions: time 25.0 hrs. Summed up: (§2)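 THP-1 cells grown in RPMI 1640 with 10% FCS, penicillin and streptomycin at 37 °C, 5% CO2, then plated overnight at 4×10⁴ cells/well. Test compound added 1 h before 100 ng/ml E. coli O111:B4 LPS; 24 h incubation. Untreated and LPS-only controls. […]; cytokine read by EIA at 450 nm against a standard curve. At least triplicate.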

Test [5] has as its system THP-1. In words: Antiinflammatory activity in LPS-induced human THP-1 cells assessed as reduction in IL6 release at 10 uM peincubated for 1 hr followed by LPS stimulation and measured after 24 hrs by EIA. In kind it is functional, cell-based. To be noted: time 25.0 hrs. The method in brief:
as §2

Test [6] relates to THP-1. In words: Antiinflammatory activity in LPS-induced human THP-1 cells assessed as reduction in TNFalpha release at 10 uM peincubated for 1 hr followed by LPS stimulation and measured after 24 hrs by EIA. In kind it is functional, cell-based. As to conditions: time 25.0 hrs. Summed up: as §2
Test [7] concerns THP-1. In words: Antiinflammatory activity in LPS-induced human THP-1 cells assessed as reduction in nitric oxide release at 10 uM peincubated for 1 hr followed by LPS stimulation and measured after 24 hrs by ELISA. Type of test: functional, cell-based. As to conditions: time 25.0 hrs. Summed up:
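THP-1 cells plated overnight at 4×10⁴ cells/well, given test compound 1 h before 100 ng/ml LPS (E. coli O111:B4), then incubated 24 h. Cell-free supernatants stored at −20 °C, then NO measured by ELISA kit (sensitivity 1,12 […]) from a standard curve. Untreated cells as negative control, LPS-only as positive control. At least triplicate.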
(In general: ELISA stands for enzyme-linked immunosorbent assay.)

Chain of Acetylcholinesterase (O42275 whole entry): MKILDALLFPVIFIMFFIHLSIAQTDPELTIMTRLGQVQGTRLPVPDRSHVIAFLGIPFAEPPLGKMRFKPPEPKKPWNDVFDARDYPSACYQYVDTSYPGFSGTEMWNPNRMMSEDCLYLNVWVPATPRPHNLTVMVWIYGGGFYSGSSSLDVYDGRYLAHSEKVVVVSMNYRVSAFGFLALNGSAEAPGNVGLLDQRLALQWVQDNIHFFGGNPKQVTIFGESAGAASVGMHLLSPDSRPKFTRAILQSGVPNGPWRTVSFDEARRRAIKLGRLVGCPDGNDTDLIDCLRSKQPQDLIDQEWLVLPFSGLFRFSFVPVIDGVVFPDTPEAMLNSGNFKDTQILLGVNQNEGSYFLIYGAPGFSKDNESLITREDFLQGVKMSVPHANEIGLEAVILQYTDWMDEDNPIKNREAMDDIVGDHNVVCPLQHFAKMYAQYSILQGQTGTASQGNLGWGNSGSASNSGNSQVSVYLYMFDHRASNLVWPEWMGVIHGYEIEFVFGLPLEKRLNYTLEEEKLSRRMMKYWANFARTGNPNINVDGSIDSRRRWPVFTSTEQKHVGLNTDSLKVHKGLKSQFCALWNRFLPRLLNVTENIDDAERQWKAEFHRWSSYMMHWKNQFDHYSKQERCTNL
Chain of Cholinesterase (Equus caballus) (P81908 whole entry): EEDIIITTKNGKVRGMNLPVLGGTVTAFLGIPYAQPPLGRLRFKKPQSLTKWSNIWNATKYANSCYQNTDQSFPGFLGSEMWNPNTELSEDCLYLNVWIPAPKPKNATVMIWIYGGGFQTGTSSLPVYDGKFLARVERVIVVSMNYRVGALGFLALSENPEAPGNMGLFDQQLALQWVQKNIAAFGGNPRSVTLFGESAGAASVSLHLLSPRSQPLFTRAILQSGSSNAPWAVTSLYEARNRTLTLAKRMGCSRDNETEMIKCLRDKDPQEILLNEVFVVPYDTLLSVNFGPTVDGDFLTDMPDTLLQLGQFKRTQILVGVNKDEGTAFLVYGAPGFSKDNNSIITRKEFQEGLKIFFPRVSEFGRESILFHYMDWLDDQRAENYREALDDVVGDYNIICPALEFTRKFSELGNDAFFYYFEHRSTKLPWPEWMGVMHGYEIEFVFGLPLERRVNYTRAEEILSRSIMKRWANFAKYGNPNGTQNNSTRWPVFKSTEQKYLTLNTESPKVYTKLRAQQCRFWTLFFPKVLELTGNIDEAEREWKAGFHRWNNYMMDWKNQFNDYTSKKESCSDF
Chain of Acetylcholinesterase (Electrophorus electricus) (O42275 24-633 limits assumed): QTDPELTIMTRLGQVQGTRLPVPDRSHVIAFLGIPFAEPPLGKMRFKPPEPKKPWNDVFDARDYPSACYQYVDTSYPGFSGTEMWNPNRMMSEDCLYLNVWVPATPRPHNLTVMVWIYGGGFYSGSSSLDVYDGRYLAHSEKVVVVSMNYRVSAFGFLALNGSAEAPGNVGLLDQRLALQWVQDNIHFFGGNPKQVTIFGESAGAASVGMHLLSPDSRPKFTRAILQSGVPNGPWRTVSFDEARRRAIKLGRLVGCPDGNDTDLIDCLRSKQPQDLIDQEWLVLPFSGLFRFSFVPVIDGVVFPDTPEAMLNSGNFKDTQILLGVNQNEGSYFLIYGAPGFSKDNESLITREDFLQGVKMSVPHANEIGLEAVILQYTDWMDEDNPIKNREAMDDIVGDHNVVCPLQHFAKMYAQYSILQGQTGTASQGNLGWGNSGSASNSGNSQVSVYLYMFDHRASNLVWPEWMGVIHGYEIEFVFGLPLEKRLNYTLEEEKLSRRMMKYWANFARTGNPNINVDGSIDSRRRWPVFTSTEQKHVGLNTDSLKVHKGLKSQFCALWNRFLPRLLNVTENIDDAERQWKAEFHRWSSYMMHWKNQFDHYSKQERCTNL
Chain of Cholinesterase (P81908 whole entry): as the sequence (P81908 whole entry) above

As for `Cn1c(=O)sc2cc(NC(=O)CCN3CCC(Cc4ccccc4)CC3)ccc21`, the inhibition (in general, the change of the read-out against control, counted positive when it falls) in test [1] was found to be 62%; in test [2], 60%. For the same compound, the results for the IC50 against Acetylcholinesterase and on Cholinesterase were 31.9 µM and 75.4 µM, respectively. In addition, the Activity in test [3] came to 4.01 equiv.
On to `Cn1c(=O)sc2cc(NC(=O)CCN3CCN(Cc4ccc(C(F)(F)F)cc4)CC3)ccc21`, for which the inhibition was 35% in [1] and below 10% in [2]. Further, in test [3], the Activity was found to be 4.45 equiv.
The corresponding values for `Cn1c(=O)oc2cc(NC(=O)CCN3CCN(Cc4ccc(C(F)(F)F)cc4)CC3)ccc21` are 35%, below 10% and 3.96 equiv.
On the same counts, the results for `Cn1c(=O)oc2cc(NC(=O)CCN3CCN(c4ccccc4)CC3)ccc21` are 32%, below 10% and 4.02 equiv.
Turning to `Cn1c(=O)sc2cc(NC(=O)CCN3CCN(c4ccccc4)CC3)ccc21`, the inhibition in [1] is 34%; in [2], below 10%. Besides, the Activity in test [3] is 4.24 equiv.
Regarding `Cn1c(=O)sc2cc(C(=O)CCN3CCC(c4ccccc4)CC3)ccc21`, the inhibition worked out at 81% in test [1] and 79% in test [2]. Further, the half-inhibitory concentration (IC50) (in general, the midpoint of a concentration-inhibition curve) against Acetylcholinesterase came out at 4.32 µM; on Cholinesterase, 14 µM. In addition, in [3], the Activity was found to be 3.1 equiv.
For `COc1ccc(N2CCN(CCC(=O)Nc3ccc4c(c3)sc(=O)n4C)CC2)cc1`, the inhibition in test [1] is 31%; in test [2], below 10%. In addition, the Activity in [3] came out at 4.55 equiv.
As to `Cn1c(=O)oc2cc(NC(=O)CCN3CCN(Cc4ccc(Cl)cc4)CC3)ccc21`, the inhibition is 40% in [1] and below 10% in [2]. Moreover, the Activity in test [3] came out at 4.19 equiv.
On the same counts, the results for `O=C(CCN1CCN(Cc2ccccc2)CC1)Nc1ccc2nc(-c3ccccc3)sc2c1` are below 10%, below 10% and 2.64 equiv.
In the case of `Cn1c(=O)oc2cc(NC(=O)CCCCN3CCN(Cc4ccccc4)CC3)ccc21`, the inhibition was 82% in test [1] and below 10% in test [2]. On Acetylcholinesterase, this compound returned an IC50 of 30.9 µM. Further, the Activity in [3] is 2.63 equiv.
Take `O=C(CCN1CCN(Cc2ccccc2)CC1)Nc1ccc2nc(-c3ccccc3)oc2c1`: the inhibition in [1] and in test [2] was below 10% in each case. Besides, the Activity in test [3] was 2.68 equiv.
Take `Cn1c(=O)sc2cc(NC(=O)CCN3CCN(Cc4ccc(Cl)cc4)CC3)ccc21`: the figures for the inhibition in [1] and in test [2] were 37% and below 10%, respectively. Further, in test [3], the Activity is 4.01 equiv.
Turning to `Cn1c(=O)oc2cc(C(=O)CCN3CCN(Cc4ccccc4)CC3)ccc21`, the results for the inhibition in [1] and in [2] were 97% and below 10%, respectively. In addition, at Acetylcholinesterase, half-maximal inhibition (IC50) was put at 0.89 µM. Moreover, in test [3], the Activity came to 3.03 equiv. Besides, the result in the test with THP-1 [4], in the test on THP-1 [5], in the test on THP-1 [6] and in the test on THP-1 [7] was Active.
Turning to `Cn1c(=O)sc2cc(NC(=O)CCN3CCN(c4ccc(Cl)cc4)CC3)ccc21`, the inhibition was 32% in [1] and below 10% in [2]. Besides, the Activity in test [3] worked out at 4.43 equiv.
With `Cc1ccc(N2CCN(CCC(=O)Nc3ccc4c(c3)sc(=O)n4C)CC2)cc1`, the inhibition is 35% in [1] and below 10% in test [2]. Further, in test [3], the Activity stood at 4.31 equiv.
As for `Cn1c(=O)oc2cc(NC(=O)CCN3CCN(Cc4ccc(F)cc4)CC3)ccc21`, the inhibition in test [1] stood at 66%; in [2] it was 21%. On Acetylcholinesterase, this compound registered an IC50 of 16.1 µM. Besides, the Activity in [3] came to 3.92 equiv.
Consider `Cn1c(=O)sc2cc(NC(=O)CCCN3CCN(Cc4ccccc4)CC3)ccc21`, for which the inhibition in test [1] is 93%; in [2], below 10%. For the same compound, 1.96 µM corresponded to half-maximal inhibition at Acetylcholinesterase (IC50). The Activity in test [3] came to 3.91 equiv. Further, the result in the test on THP-1 [4], in the test on THP-1 [5], in the test on THP-1 [6] and with THP-1 [7] was Active.
As to `Cn1c(=O)oc2cc(NC(=O)CCN3CCC(Cc4ccccc4)CC3)ccc21`, the inhibition is 64% in test [1] and 47% in test [2]. Besides, at Acetylcholinesterase, 24.6 µM corresponded to half-maximal inhibition (IC50). Moreover, the Activity in test [3] came to 3.87 equiv.
Consider `Cn1c(=O)sc2cc(NC(=O)CCN3CCN(Cc4ccccc4)CC3)ccc21`, for which the figures for the inhibition in [1] and in [2] were 92% and below 10%, respectively. The IC50 against Acetylcholinesterase came out at 2.34 µM. Also, the Activity in test [3] was 4.08 equiv. For the same compound, the result in the test with THP-1 [4], in the test with THP-1 [5], in the test on THP-1 [6] and in the test with THP-1 [7] was Active.
Regarding `COc1ccc(CN2CCN(CCC(=O)Nc3ccc4c(c3)sc(=O)n4C)CC2)cc1`, the figures for the inhibition in [1] and in [2] were 39% and below 10%, respectively. In test [3], the Activity amounted to 4.28 equiv.
Take `Cn1c(=O)oc2cc(NC(=O)CCN3CCN(c4ccc(F)cc4)CC3)ccc21`: the inhibition was 35% in [1] and below 10% in test [2]. For the same compound, the Activity in [3] worked out at 3.85 equiv.
Take `Cn1c(=O)sc2cc(NC(=O)CCCCN3CCN(Cc4ccccc4)CC3)ccc21`: the values for the inhibition in test [1] and in test [2] were 87% and below 10%, respectively. Besides, the IC50 against Acetylcholinesterase amounted to 14 µM. For the same compound, the Activity in test [3] was determined as 2.67 equiv.
With `Cn1c(=O)oc2cc(NC(=O)CCN3CCC(c4ccccc4)CC3)ccc21`, the inhibition was 25% in test [1] and below 10% in [2]. The Activity in test [3] came out at 4.09 equiv.
Turning to `Cn1c(=O)oc2cc(NC(=O)CCCN3CCN(Cc4ccccc4)CC3)ccc21`, the inhibition in test [1] was 94%; in [2], below 10%. For the same compound, the IC50 against Acetylcholinesterase stood at 6 µM. In test [3], the Activity turned out to be 3.97 equiv. Moreover, the result in the test with THP-1 [4], in the test with THP-1 [5], with THP-1 [6] and in the test on THP-1 [7] was Active.
Turning to `Cn1c(=O)sc2cc(NC(=O)CCN3CCN(c4ccc(C(F)(F)F)cc4)CC3)ccc21`, the inhibition in [1] is 36%; in test [2], below 10%. Further, the Activity in test [3] was found to be 4.1 equiv.
In the case of `Cc1ccc(N2CCN(CCC(=O)Nc3ccc4c(c3)oc(=O)n4C)CC2)cc1`, the inhibition in test [1] was 33%; in test [2], below 10%. In test [3], the Activity stood at 4.03 equiv.
As for `Cn1c(=O)oc2cc(NC(=O)CCN3CCN(Cc4ccccc4)CC3)ccc21`, the inhibition in [1] came out at 81%; in test [2] it was 30%. Besides, the half-inhibitory concentration (IC50) at Acetylcholinesterase was 6.94 µM. The Activity in test [3] was determined as 3.78 equiv. For the same compound, the result in the test on THP-1 [4], in the test on THP-1 [5], in the test with THP-1 [6] and in the test with THP-1 [7] was Active.
With `Cn1c(=O)oc2cc(NC(=O)CCN3CCN(c4ccc(C(F)(F)F)cc4)CC3)ccc21`, the inhibition in test [1] was 35%; in test [2], below 10%. In addition, the Activity in test [3] came out at 3.9 equiv.
Consider `COc1ccc(N2CCN(CCC(=O)Nc3ccc4c(c3)oc(=O)n4C)CC2)cc1`, for which the results for the inhibition in test [1] and in [2] were 29% and below 10%, respectively. Also, in [3], the Activity came to 4.28 equiv.
For the compound `Cn1c(=O)sc2cc(NC(=O)CCN3CCN(c4ccc(F)cc4)CC3)ccc21`, the inhibition in test [1] is 37%; in test [2], below 10%. In addition, the Activity in test [3] amounted to 4.03 equiv.
Turning to `Cn1c(=O)oc2cc(NC(=O)CCN3CCN(c4ccc(Cl)cc4)CC3)ccc21`, the inhibition is 30% in [1] and below 10% in test [2]. In addition, the Activity in [3] was 3.95 equiv.
Regarding `CN(CCC(=O)Nc1ccc2c(c1)oc(=O)n2C)Cc1ccccc1`, the figures for the inhibition in test [1] and in test [2] were 58% and 42%, respectively. The compound also yielded an IC50 at Acetylcholinesterase of 52.4 µM. The Activity in test [3] was determined as 4.3 equiv.
Turning to `COc1ccc(CN2CCN(CCC(=O)Nc3ccc4c(c3)oc(=O)n4C)CC2)cc1`, the inhibition in [1] was 38%; in test [2], below 10%. Moreover, the Activity in test [3] was found to be 4.2 equiv.
